Converted amounts (≈) assume the structure as drawn.
Key:
Assay type in all cases: functional
Pseudomonas fluorescens [1] = test: Growth inhibition of Pseudomonas fluorescens NCIM 2036 at 30 ug/ml measured after 8 hrs relative to control; conditions: NCIM 2036, 8 h, read-out: GI
Method in brief: (§1)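 Bacteria grown in LB at 37 °C and 180 rpm to OD 1. Compounds added to wells, then 0.1% inoculum of 1 OD culture (620 nm). Growth read as OD at 620 nm after 8 h for gram-negative and after 12 h for gram-positive strains.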

Aspergillus flavus = test: Antifungal activity against Aspergillus flavus NCIM 539 by standard agar method
Method in brief: (§2)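 MICs determined by standard agar method; DMSO as solvent control.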

Staphylococcus aureus [2] = test: Growth inhibition of Staphylococcus aureus NCIM 2010 at 3 ug/ml measured after 12 hrs relative to control; conditions: NCIM 2010, 12 h, read-out: GI; method in brief: as §1
[3] = system: Mycobacterium tuberculosis; test: Growth inhibition of Mycobacterium tuberculosis H37Ra ATCC 25177 at dormant stage measured after 12 days by XTT dye based two fold dilution method; conditions: H37Ra ATCC 25177, 288 h
Method in brief: (§3)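 MTB H37Ra was grown in Dubos medium, then exposed in Mycobacterium pheli minimal medium (pH 6.6) to compounds dissolved in DMSO. The assay ended on day 8 (active) or day 12 (dormant). Viable cells were measured by XTT reduction menadione assay at 470 nm, blank-corrected, relative to vehicle control. Triplicates were expressed as mean ± SD. MIC came from dose-response curves.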

Bacillus subtilis [4] = test: Antibacterial activity against Bacillus subtilis NCIM 2079 measured after 12 hrs; conditions: NCIM 2079, 12 h; method in brief: as §1
Escherichia coli [5] = test: Growth inhibition of Escherichia coli NCIM 2688 at 10 ug/ml measured after 8 hrs relative to control; conditions: NCIM 2688, 8 h, read-out: GI; method in brief: as §1
Pseudomonas fluorescens [6] = test: Growth inhibition of Pseudomonas fluorescens NCIM 2036 at 3 ug/ml measured after 8 hrs relative to control; conditions: NCIM 2036, 8 h, read-out: GI; method in brief: as §1
[7] = system: Mycobacterium tuberculosis; test: Growth inhibition of Mycobacterium bovis BCG ATCC 35743 at active stage measured after 8 days by nitrate reductase dye based two fold dilution method; conditions: BCG str. ATCC 35743, 192 h
Method in brief: (§4)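 M. bovis BCG was grown in Dubos medium and assayed in Mycobacterium pheli minimal medium (pH 6.6), with compounds from DMSO stocks. Incubation lasted 8 days for active and 12 days for dormant cultures. Viability was read by nitrate reductase at 540 nm against cell-free blanks, with vehicle set as 100% growth. Primary screen was at 30, 10 and 3 µg/ml, in triplicate, mean ± SD. MIC was taken from dose-response curves.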

Pseudomonas fluorescens [8] = test: Antibacterial activity against Pseudomonas fluorescens NCIM 2036 measured after 8 hrs; conditions: NCIM 2036, 8 h; method in brief: as §1
Staphylococcus aureus [9] = test: Antibacterial activity against of Staphylococcus aureus NCIM 2010 measured after 12 hrs; conditions: NCIM 2010, 12 h; method in brief: as §1
Bacillus subtilis [10] = test: Growth inhibition of Bacillus subtilis NCIM 2079 at 3 ug/ml measured after 12 hrs relative to control; conditions: NCIM 2079, 12 h, read-out: GI; method in brief: as §1
Candida albicans = test: Antifungal activity against Candida albicans NCIM 3471 by standard agar method; method in brief: as §2
[11] = system: Mycobacterium tuberculosis; test: Growth inhibition of Mycobacterium bovis BCG ATCC 35743 at dormant stage at 30 ug/ml measured after 12 days by nitrate reductase dye based two fold dilution method relative to control; conditions: BCG str. ATCC 35743, 288 h, read-out: GI; method in brief: as §4
Escherichia coli [12] = test: Antibacterial activity against Escherichia coli NCIM 2688 measured after 8 hrs; conditions: NCIM 2688, 8 h; method in brief: as §1
[13] = system: Mycobacterium tuberculosis; test: Growth inhibition of Mycobacterium bovis BCG ATCC 35743 at dormant stage at 10 ug/ml measured after 12 days by nitrate reductase dye based two fold dilution method relative to control; conditions: BCG str. ATCC 35743, 288 h, read-out: GI; method in brief: as §4
[14] = system: Mycobacterium tuberculosis; test: Growth inhibition of Mycobacterium bovis BCG ATCC 35743 at dormant stage measured after 12 days by nitrate reductase dye based two fold dilution method; conditions: BCG str. ATCC 35743, 288 h; method in brief: as §4
Escherichia coli [15] = test: Growth inhibition of Escherichia coli NCIM 2688 at 3 ug/ml measured after 8 hrs relative to control; conditions: NCIM 2688, 8 h, read-out: GI; method in brief: as §1
Staphylococcus aureus [16] = test: Growth inhibition of Staphylococcus aureus NCIM 2010 at 10 ug/ml measured after 12 hrs relative to control; conditions: NCIM 2010, 12 h, read-out: GI; method in brief: as §1
Aspergillus niger = test: Antifungal activity against Aspergillus niger NCIM 1196 by standard agar method; method in brief: as §2
[17] = Antifungal activity against Fusarium oxysporum NCIM 1332 by standard agar method; method in brief: as §2
[18] = system: Mycobacterium tuberculosis; test: Growth inhibition of Mycobacterium bovis BCG ATCC 35743 at dormant stage at 3 ug/ml measured after 12 days by nitrate reductase dye based two fold dilution method relative to control; conditions: BCG str. ATCC 35743, 288 h, read-out: GI; method in brief: as §4
Escherichia coli [19] = test: Growth inhibition of Escherichia coli NCIM 2688 at 30 ug/ml measured after 8 hrs relative to control; conditions: NCIM 2688, 8 h, read-out: GI; method in brief: as §1
[20] = Antifungal activity against Cryptococcus neoformans NCIM 576 by standard agar method; method in brief: as §2
Staphylococcus aureus [21] = test: Growth inhibition of Staphylococcus aureus NCIM 2010 at 30 ug/ml measured after 12 hrs relative to control; conditions: NCIM 2010, 12 h, read-out: GI; method in brief: as §1
Bacillus subtilis [22] = test: Growth inhibition of Bacillus subtilis NCIM 2079 at 10 ug/ml measured after 12 hrs relative to control; conditions: NCIM 2079, 12 h, read-out: GI; method in brief: as §1
Bacillus subtilis [23] = test: Growth inhibition of Bacillus subtilis NCIM 2079 at 30 ug/ml measured after 12 hrs relative to control; conditions: NCIM 2079, 12 h, read-out: GI; method in brief: as §1
Pseudomonas fluorescens [24] = test: Growth inhibition of Pseudomonas fluorescens NCIM 2036 at 10 ug/ml measured after 8 hrs relative to control; conditions: NCIM 2036, 8 h, read-out: GI; method in brief: as §1
[25] = system: Mycobacterium tuberculosis; test: Growth inhibition of Mycobacterium tuberculosis H37Ra ATCC 25177 at active stage measured after 8 days by XTT dye based two fold dilution method; conditions: H37Ra ATCC 25177, 192 h; method in brief: as §3

Structure (SMILES)	inhibition of growth at 30 µg/mL (Pseudomonas fluorescens [1]) [%]	MIC (Aspergillus flavus) [µg/mL]	inhibition of growth at 3 µg/mL (Staphylococcus aureus [2]) [%]	IC50 [3] [µg/mL]	IC90 [3] [µg/mL]	MIC (Bacillus subtilis [4]) [µg/mL]	inhibition of growth at 10 µg/mL (Escherichia coli [5]) [%]	inhibition of growth at 3 µg/mL (Pseudomonas fluorescens [6]) [%]	IC50 [7] [µg/mL]	IC90 [7] [µg/mL]	MIC (Pseudomonas fluorescens [8]) [µg/mL]	MIC (Staphylococcus aureus [9]) [µg/mL]	inhibition of growth at 3 µg/mL (Bacillus subtilis [10]) [%]	MIC (Candida albicans) [µg/mL]	inhibition of growth at 30 µg/mL [11] [%]	MIC (Escherichia coli [12]) [µg/mL]	inhibition of growth at 10 µg/mL [13] [%]	MIC (Aspergillus niger) [µg/mL]	MIC [17] [µg/mL]	MIC [20] [µg/mL]	further results
O=C1NC(=S)S/C1=C\c1cc2ccccc2nc1Cl	5.4	150 (≈ 489 µM)	-15.7	> 30	> 30	> 30	-14.7	-17.5	> 30	> 30	> 30	> 30	7.53	150 (≈ 489 µM)	-43.1	> 30	-22.1	100 (≈ 326 µM)	100 (≈ 326 µM)	50 (≈ 163 µM)	IC50 [14]: > 30 µg/mL; IC90 [14]: > 30 µg/mL; inhibition of growth at 3 µg/mL (Escherichia coli [15]): -40.6%; inhibition of growth at 10 µg/mL (Staphylococcus aureus [16]): -21.3%; inhibition of growth at 3 µg/mL [18]: -80.1%; inhibition of growth at 30 µg/mL (Escherichia coli [19]): -28.5%; inhibition of growth at 30 µg/mL (Staphylococcus aureus [21]): -28.2%; inhibition of growth at 10 µg/mL (Bacillus subtilis [22]): 0.915%; inhibition of growth at 30 µg/mL (Bacillus subtilis [23]): 0.707%; inhibition of growth at 10 µg/mL (Pseudomonas fluorescens [24]): -9.65%; IC50 [25]: > 30 µg/mL; IC90 [25]: > 30 µg/mL
Cc1ccc2nc(Cl)c(/C=C3\SC(=S)N(CCC(=O)O)C3=O)cc2c1	-6.24	150 (≈ 382 µM)	-9.82	> 30	> 30	> 30	-47.6	5.35	> 30	> 30	> 30	> 30	-20.6	50 (≈ 127 µM)	-14.8	> 30	-7.25	100 (≈ 255 µM)	100 (≈ 255 µM)	175 (≈ 445 µM)	IC50 [14]: > 30 µg/mL; IC90 [14]: > 30 µg/mL; inhibition of growth at 3 µg/mL (Escherichia coli [15]): -37.5%; inhibition of growth at 10 µg/mL (Staphylococcus aureus [16]): -13.6%; inhibition of growth at 3 µg/mL [18]: -7.58%; inhibition of growth at 30 µg/mL (Escherichia coli [19]): -49%; inhibition of growth at 30 µg/mL (Staphylococcus aureus [21]): -19.6%; inhibition of growth at 10 µg/mL (Bacillus subtilis [22]): -25.6%; inhibition of growth at 30 µg/mL (Bacillus subtilis [23]): -31.1%; inhibition of growth at 10 µg/mL (Pseudomonas fluorescens [24]): 1.64%; IC50 [25]: > 30 µg/mL; IC90 [25]: > 30 µg/mL
Clc1ccc(COC(Cn2ccnc2)c2ccc(Cl)cc2Cl)c(Cl)c1 (configuration not stated) [MICONAZOLE]	–	12.5 (≈ 30 µM)	–	–	–	–	–	–	–	–	–	–	–	25 (≈ 60.1 µM)	–	–	–	25 (≈ 60.1 µM)	25 (≈ 60.1 µM)	25 (≈ 60.1 µM)	–
O=C(O)CN1C(=O)/C(=C/c2cc3ccccc3nc2Cl)SC1=S	13.8	–	-17.2	> 30	> 30	> 30	-8.37	-16.1	> 30	> 30	> 30	> 30	-12	125 (≈ 343 µM)	34.2	> 30	32.9	100 (≈ 274 µM)	125 (≈ 343 µM)	100 (≈ 274 µM)	IC50 [14]: > 30 µg/mL; IC90 [14]: > 30 µg/mL; inhibition of growth at 3 µg/mL (Escherichia coli [15]): -10.4%; inhibition of growth at 10 µg/mL (Staphylococcus aureus [16]): -8.62%; inhibition of growth at 3 µg/mL [18]: 23.5%; inhibition of growth at 30 µg/mL (Escherichia coli [19]): -12.1%; inhibition of growth at 30 µg/mL (Staphylococcus aureus [21]): -7.84%; inhibition of growth at 10 µg/mL (Bacillus subtilis [22]): -24.5%; inhibition of growth at 30 µg/mL (Bacillus subtilis [23]): -22.6%; inhibition of growth at 10 µg/mL (Pseudomonas fluorescens [24]): -75.5%; IC50 [25]: > 30 µg/mL; IC90 [25]: > 30 µg/mL
CCOc1ccc2nc(Cl)c(/C=C3\SC(=S)N(CCC(=O)O)C3=O)cc2c1	7.19	100 (≈ 236 µM)	-5.78	> 30	> 30	> 30	7.42	-85	> 30	> 30	> 30	> 30	-2.45	200 (≈ 473 µM)	32.5	> 30	33	175 (≈ 414 µM)	125 (≈ 296 µM)	175 (≈ 414 µM)	IC50 [14]: > 30 µg/mL; IC90 [14]: > 30 µg/mL; inhibition of growth at 3 µg/mL (Escherichia coli [15]): 5.32%; inhibition of growth at 10 µg/mL (Staphylococcus aureus [16]): -39.4%; inhibition of growth at 3 µg/mL [18]: 21.5%; inhibition of growth at 30 µg/mL (Escherichia coli [19]): 14.8%; inhibition of growth at 30 µg/mL (Staphylococcus aureus [21]): -27.7%; inhibition of growth at 10 µg/mL (Bacillus subtilis [22]): -8.28%; inhibition of growth at 30 µg/mL (Bacillus subtilis [23]): -4.16%; inhibition of growth at 10 µg/mL (Pseudomonas fluorescens [24]): -40.5%; IC50 [25]: > 30 µg/mL; IC90 [25]: > 30 µg/mL

Reference: ChEMBL document CHEMBL3877264, “Quinolidene-rhodanine conjugates: Facile synthesis and biological evaluation” (Eur J Med Chem, 2017)
